In experiment [1] the test system is TNF-α-induced NFκB activity. The experiment can be described thus: NFκB luciferase assay. It counts as cell-based, human. The note with it: for inhibition at 50 µM: HEK293, read-out: NFκB % inhib.; for NFκB % inhib.: 50 μM. The procedure, abridged:
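HEK293 line carrying a chromosomally integrated luciferase reporter driven by the NFκB response element. Cells incubated 6 h with TNFα plus test compound, then luciferase activity read. Inhibition expressed as % relative to TNFα-treated control. IC50 from dose-response of five serial dilutions, mean of two experiments.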

For a further experiment, the target named is T1, aromatase (CYP19) (Homo sapiens, UniProt P11511).
T1 sequence (P11511 1-503): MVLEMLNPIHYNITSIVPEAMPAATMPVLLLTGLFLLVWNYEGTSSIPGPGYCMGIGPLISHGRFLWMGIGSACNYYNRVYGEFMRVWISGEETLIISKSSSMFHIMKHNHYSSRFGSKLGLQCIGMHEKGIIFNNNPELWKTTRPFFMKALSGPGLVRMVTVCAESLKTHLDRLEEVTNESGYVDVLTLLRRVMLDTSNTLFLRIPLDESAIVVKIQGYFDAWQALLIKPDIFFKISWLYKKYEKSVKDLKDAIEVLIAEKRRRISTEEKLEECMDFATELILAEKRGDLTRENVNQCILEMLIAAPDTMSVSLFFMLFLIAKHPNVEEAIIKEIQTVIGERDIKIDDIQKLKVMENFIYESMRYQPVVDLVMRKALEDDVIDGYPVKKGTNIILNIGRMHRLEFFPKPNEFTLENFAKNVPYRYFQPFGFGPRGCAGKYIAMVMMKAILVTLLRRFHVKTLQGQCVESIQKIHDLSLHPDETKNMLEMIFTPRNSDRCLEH
Briefly: Aromatase assay. The note with it: for inhibition at 50 µM: read-out: Aromatase % inhib., 50 μM; for inhibition at 50 µM / Aromatase % inhib.: vs vehicle-treated controls; for Aromatase % inhib.: 50 μM. It counts as biochemical.

The test system of experiment [2] is quinone reductase 1 (QR1). Briefly: QR1 induction in cell culture. It counts as cell-based, murine. As to conditions: 50 μM; Hepa 1c1c7 cells. An outline of the steps:
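Hepa 1c1c7 murine hepatoma cells. QR1 measured by NADPH-dependent, menadiol-mediated reduction of MTT to blue formazan, with protein determined by crystal violet staining of identical plates. Specific activity given as nmol formazan/mg protein/min. IR is the ratio of treated to DMSO-control specific activity. CD (concentration doubling activity) derived by dose-response for IR >2.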

Experiment [3] relates to Hepa 1c1c7 murine hepatoma cells. Briefly: Cell survival in the QR1 assay. It counts as cell-based. The note with it: for viability at 50 µM: Mus musculus, Hepa-1c1c7, read-out: QR1 % surv.; for QR1 % surv.: 50 μM, cell survival in comparison with vehicle-treated controls.
For another experiment, the system named is RAW 264.7 cells. The experiment can be described thus: Cell survival in the nitrite assay. It is filed as cell-based, murine. As to conditions: for viability at 50 µM: Mus musculus, RAW264.7, 20 h, read-out: Nitrite assay % surv.; for Nitrite assay % surv.: 50 μM, RAW 264.7 cells. The procedure, abridged:
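RAW 264.7 cells held 24 h at 37°C, 5% CO2, then given serially diluted test compound for 15 min. LPS (1 μg/mL) or no LPS added for a further 20 h. Viability assessed by SRB protein staining under the same conditions as the nitrite assay, as % survival versus vehicle-treated controls.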

In experiment [4] the test system is Human embryonic kidney cells 293. The experiment can be described thus: Cell survival in the NFκB assay. It counts as cell-based. As to conditions: for viability at 50 µM: Homo sapiens, HEK293, 6 h, read-out: NFκB % surv.; for NFκB % surv.: 50 μM, 293 cells.
The test system of another experiment is MCF7 breast cancer cells. Briefly: SRB assay: MCF7 cell proliferation. It counts as cell-based. As to conditions: for viability at 50 µM: Homo sapiens, MCF7, 72 h, read-out: SRB assay % surv.; for SRB assay % surv.: MCF7 cells, 72 h. The procedure, abridged:
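MCF7 cells (1 × 10^4 per well) plated with test compound, 72 h at 37°C, 5% CO2. Fixed in 10% TCA for 30 min, stained with 0.4% SRB in 1% acetic acid for 30 min, then washed with 1% acetic acid. Bound dye dissolved in 10 mM Tris (pH 10.0) and A515 read. Survival given as % of vehicle-treated controls.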
Background: In SRB staining, fixed cells bind dye roughly in proportion to their protein.

Experiment [5] concerns various human cancer cell lines. As to conditions: natural callophycin A; cited from earlier work.
In experiment [6] the test system is nitric oxide (NO) production in LPS-stimulated RAW 264.7 murine macrophage cells. The experiment can be described thus: Nitrite assay: NO production in LPS-stimulated RAW 264.7 cells. It is filed as cell-based.

Like-named read-outs stand apart in the source and are kept apart here. Bounds are passed on as bounds.

In the case of `O=C(O)[C@H]1Cc2c([nH]c3ccccc23)CN1` [Compound 1b, 1,2,3,4-tetrahydro-β-carboline-3-carboxylic acid], the inhibition at 50 µM in [1] (Homo sapiens) was -72.5%.
Turning to `C=CCOC(=O)N1Cc2[nH]c3ccccc3c2C[C@H]1C(=O)OC` [Compound 3a, (S)-2-Allyl 3-methyl 3,4-dihydro-1H-pyrido[3,4-b]indole-2,3(9H)-dicarboxylate], the inhibition at 50 µM at aromatase (CYP19) is over 50%.
By IC50 is commonly meant the concentration that gives 50% inhibition. As for `COC(=O)[C@@H]1Cc2c([nH]c3ccccc23)CN1C(=O)OCC(C)C` [Compound 3b, (S)-2-Isobutyl 3-methyl 3,4-dihydro-1H-pyrido[3,4-b]indole-2,3(9H)-dicarboxylate], the “QR1 IR (induction ratio)” value in experiment [2] was 1.7. Also, the viability at 50 µM in experiment [3] was 88.3%; with RAW 264.7 cells, 105%; in [4], 95.6%; in the experiment with MCF7 breast cancer cells, 76.7%. For the same compound, the IC50 on aromatase (CYP19) was 64.5 µM; in experiment [1] (Homo sapiens, HEK293, read-out: NFκB IC50), 16.2 µM. Further, the inhibition at 50 µM amounted to 41.5% on aromatase (CYP19) and 59.8% in experiment [1] (Homo sapiens).
Take `COC(=O)[C@@H]1Cc2c([nH]c3ccccc23)CN1C(=O)NC(C)C` [Compound 6b, (S)-Methyl 2-(isopropylcarbamoyl)-2,3,4,9-tetrahydro-1H-pyrido[3,4-b]indole-3-carboxylate]: the inhibition at 50 µM at aromatase (CYP19) is over 50%.
Turning to `CC(C)COC(=O)N1Cc2[nH]c3ccccc3c2C[C@H]1C(=O)O` [Compound 7b, (S)-2-(Isobutoxycarbonyl)-2,3,4,9-tetrahydro-1H-pyrido[3,4-b]indole-3-carboxylic acid], the “QR1 IR (induction ratio)” value in experiment [2] was determined as 1.8. The viability at 50 µM in experiment [3] was found to be 94.2%; with RAW 264.7 cells it was 137%; in [4], 138%; in the experiment on MCF7 breast cancer cells, 105%. The IC50 on aromatase (CYP19) was 72 µM. The inhibition at 50 µM was 40% on aromatase (CYP19) and 42.6% in experiment [1] (Homo sapiens).
For the compound `O=C(O)[C@@H]1Cc2c([nH]c3ccccc23)CN1Cc1ccc(O)cc1` [Compound 12a, (S)-Callophycin A], the inhibition at 50 µM on aromatase (CYP19) was over 50%.
Take `O=C(O)C1Cc2c([nH]c3ccccc23)CN1Cc1ccc(O)cc1` (stereo not shown) [callophycin A, Callophycin A]: the “inhibition of MCF7 cell proliferation (in words)” value with MCF7 breast cancer cells (50 μM) was “didn’t show the inhibitory activity”. The antiproliferative effects result in [5] is “low micromolar concentrations”.
In the case of “(R)-2-(Isobutoxycarbonyl)-2,3,4,9-tetrahydro-1H-pyrido[3,4-b]indole-3-carboxylic acid [Compound 7d]”, the “QR1 IR (induction ratio)” value in experiment [2] amounted to 1.5. In [3], this compound yielded a QR1 % surv. of 87.5%. On aromatase (CYP19), this compound returned an Aromatase % inhib. of 36.3%. Also, the “Nitrite assay % inhib.” value in [6] (50 μM) amounted to 1.5%. Also, the “Nitrite assay % surv.” value in the experiment with RAW 264.7 cells was found to be 134.4%. Also, in experiment [1] (TNFα-treated 293 cells), the NFκB % inhib. amounted to 46.1%. Also, the NFκB % surv. in experiment [4] is reported as 264.3%. The “SRB assay % surv.” value in the experiment with MCF7 breast cancer cells (50 μM) is 97.4%.
Regarding “(R)-2-Isobutyl 3-methyl 3,4-dihydro-1H-pyrido[3,4-b]indole-2,3(9H)-dicarboxylate [Compound 3d]”, the “QR1 IR (induction ratio)” value in [2] is recorded as 1.1. Also, the QR1 % surv. in experiment [3] came to 78.8%. Besides, at aromatase (CYP19), the Aromatase % inhib. amounted to 31.7%. Also, the IC50 in experiment [6] (read-out: Nitrite assay IC50) is 2.8 µM; in [1] (read-out: NFκB IC50, TNFα-treated 293 cells), 4.8 µM. The “Nitrite assay % surv.” value in the experiment on RAW 264.7 cells stood at 92.6%. This compound registered an NFκB % inhib. in experiment [1] (TNFα-treated 293 cells) of 91.6%. In [4], the NFκB % surv. was determined as 112.3%. For the same compound, the “SRB assay % surv.” value with MCF7 breast cancer cells (50 μM) is reported as 72.0%.
